Experimental data as given in ChEMBL document CHEMBL4024802, “3-((R)-4-(((R)-6-(2-Bromo-4-fluorophenyl)-5-(ethoxycarbonyl)-2-(thiazol-2-yl)-3,6-dihydropyrimidin-4-yl)methyl)morpholin-2-yl)propanoic Acid (HEC72702), a Novel Hepatitis B Virus Capsid Inhibitor Based on Clinical Candidate GLS4” (J Med Chem, 2018).

Key:
[1] = Oral bioavailability in Sprague-Dawley rat at 5 mg/kg administered as single dose by LC-MS/MS analysis; type: ADME, organism-based; details: in vivo
How it was run: (§1)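 Male Sprague−Dawley rats (6−7 weeks, 190−240 g), fasted overnight with food returned 4 h post-dose; 3 rats iv, 3 po; vehicle 5% DMSO, 5% solutol, 90% saline. Heparinized plasma frozen at −80 °C, analysed by LC-MS/MS; noncompartmental PK parameters, BLQ values excluded.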

[2] = Intrinsic clearance in human liver microsomes at 1 uM preincubated for 10 mins followed by NADPH addition measured up to 60 mins by LC-MS/MS analysis; type: ADME, microsome; details: read-out: CLH
[3] = AUC (0 to 24 hrs) in Sprague-Dawley rat at 5 mg/kg, po administered as single dose by LC-MS/MS analysis; type: ADME, organism-based; design: time < 24 hr, dose 5 mg/kg, route oral; details: in vivo; how it was run: as §1
[4] = Clearance in Sprague-Dawley rat at 2 mg/kg, iv administered as single dose by LC-MS/MS analysis; type: ADME, organism-based; details: in vivo; how it was run: as §1
[5] = Volume of distribution at steady state in Sprague-Dawley rat at 2 mg/kg, iv administered as single dose by LC-MS/MS analysis; type: ADME, organism-based; details: in vivo, read-out: Vdss
How it was run: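 Male Sprague−Dawley rats (6−7 weeks, 190−240 g) were fasted overnight, with food returned 4 h post-dose and n = 3 in the iv group. A single dose was given in 5% DMSO, 5% solutol and 90% saline. Heparinized plasma was separated at 4 °C and frozen at −80 °C. Concentrations were measured by LC-MS/MS, with parameters from noncompartmental analysis and BLQs excluded.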

[6] = (§2) Intrinsic clearance in dog liver microsomes at 1 uM preincubated for 10 mins followed by NADPH addition measured up to 60 mins by LC-MS/MS analysis; type: ADME, Canis lupus familiaris, microsome; details: liver microsomes, read-out: CLH
[7] = AUC (0 to 24 hrs) in Sprague-Dawley rat at 2 mg/kg, iv administered as single dose by LC-MS/MS analysis; type: ADME, organism-based; design: dose 2 mg/kg, time < 24 hr, route intravenous; details: in vivo; how it was run: as §1
[8] = Intrinsic clearance in mouse liver microsomes at 1 uM preincubated for 10 mins followed by NADPH addition measured up to 60 mins by LC-MS/MS analysis; type: ADME, microsome; details: read-out: CLH
[9] = Half life in Beagle dog at 2 mg/kg, iv administered as single dose by LC-MS/MS analysis; type: ADME, organism-based, Canis lupus familiaris; details: in vivo
[10] = Drug uptake in Balb/c mouse liver at 12.5 mg/kg, po bid after 24 hrs by LC-MS/MS analysis; type: ADME, organism-based; details: read-out: Drug uptake
[11] = Plasma concentration in Beagle dog at 2 mg/kg, iv administered as single dose after 24 hrs by LC-MS/MS analysis; type: ADME, organism-based, Canis lupus familiaris
How it was run: (§3)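 Beagle dogs, 7−9 months, 8−12 kg, non-naive, fasted overnight; 3 dogs per iv or po group; dosed in 5% DMSO/5% solutol/90% saline. Serial blood into sodium heparin, plasma separated at 4 °C, stored −80 °C; LC-MS/MS quantitation; noncompartmental analysis, BLQs omitted.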

[12] = Cmax in Beagle dog at 2 mg/kg, iv administered as single dose by LC-MS/MS analysis; type: ADME, organism-based, Canis lupus familiaris; design: dose 2 mg/kg, route intravenous; details: in vivo; how it was run: as §3
[13] = Oral bioavailability in Beagle dog at 5 mg/kg administered as single dose by LC-MS/MS analysis; type: ADME, organism-based, Canis lupus familiaris; details: in vivo
[14] = AUC (0 to 24 hrs) in Beagle dog at 2 mg/kg, iv administered as single dose by LC-MS/MS analysis; type: ADME, organism-based, Canis lupus familiaris; design: dose 2 mg/kg, time < 24 hr, route intravenous; details: in vivo; how it was run: as §3
[15] = Clearance in Beagle dog at 2 mg/kg, iv administered as single dose by LC-MS/MS analysis; type: ADME, organism-based, Canis lupus familiaris; details: in vivo; how it was run: as §3
[16] = AUC (0 to 24 hrs) in Beagle dog at 5 mg/kg, po administered as single dose by LC-MS/MS analysis; type: ADME, organism-based, Canis lupus familiaris; design: time < 24 hr, dose 5 mg/kg, route oral; details: in vivo; how it was run: as §3
[17] = Plasma concentration in Beagle dog at 5 mg/kg, po administered as single dose after 24 hrs by LC-MS/MS analysis; type: ADME, organism-based, Canis lupus familiaris; how it was run: as §3
[18] = Plasma concentration in Balb/c mouse at 12.5 mg/kg, po bid after 24 hrs by LC-MS/MS analysis; type: ADME, organism-based
[19] = Volume of distribution at steady state in Beagle dog at 2 mg/kg, iv administered as single dose by LC-MS/MS analysis; type: ADME, organism-based, Canis lupus familiaris; details: in vivo, read-out: Vdss
How it was run: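 Non-naive beagle dogs (7−9 months, 8−12 kg) were fasted overnight, with 3 animals in the iv group. Compound was given as a single dose in 5% DMSO, 5% solutol and 90% saline. Plasma was taken from heparinized blood at each time point and stored at −80 °C. Levels were measured by LC-MS/MS, with noncompartmental analysis and BLQ values omitted.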

[20] = test system: Liver; test: as §2; type: ADME, Canis lupus familiaris, microsome; details: microsomes, 1 h, 1 µM
[21] = Cmax in Beagle dog at 5 mg/kg, po administered as single dose by LC-MS/MS analysis; type: ADME, organism-based, Canis lupus familiaris; design: dose 5 mg/kg, route oral; details: in vivo; how it was run: as §3

bioavailability [1]	CLint scaled at 1 µM [2]	AUC(0-t) at 24 h [3]	clearance [4]	Vd [5]	CLint scaled at 1 µM [6]	AUC(0-t) at 24 h [7]	CLint scaled at 1 µM [8]	Compound	further results
54%	23 mL/min/kg	572 ng·h/mL	78.7 mL/min/kg	1.53 L/kg	46 mL/min/kg	423 ng·h/mL	316 mL/min/kg	CCOC(=O)C1=C(CN2CCOC[C@@H]2CCC(=O)O)NC(c2nccs2)=N[C@H]1c1ccc(F)cc1Br	–
47.7%	18 mL/min/kg	4900 ng·h/mL	8.11 mL/min/kg	0.41 L/kg	14 mL/min/kg	4110 ng·h/mL	385 mL/min/kg	CCOC(=O)C1=C(CN2CCO[C@H](CCC(=O)O)C2)NC(c2nccs2)=N[C@H]1c1ccc(F)cc1Br	half-life [9]: 343 min; concentration at 24 h [10]: 361 ng/g; concentration at 24 h [11]: 47 ng/mL; Cmax [12]: 2050 ng/mL; bioavailability [13]: 114%; AUC(0-t) at 24 h [14]: 16500 ng·h/mL; clearance [15]: 1.93 mL/min/kg; AUC(0-t) at 24 h [16]: 47900 ng·h/mL; concentration at 24 h [17]: 232 ng/mL; concentration at 24 h [18]: 849 ng/mL; Vd [19]: 0.76 L/kg
44.5%	5 mL/min/kg	1750 ng·h/mL	20.6 mL/min/kg	0.37 L/kg	–	1610 ng·h/mL	89 mL/min/kg	CCOC(=O)C1=C(CN2CCO[C@H](C)[C@H]2C(=O)O)NC(c2nccs2)=N[C@H]1c1ccc(F)cc1Br	CLH [20]: Stable
41.3%	21 mL/min/kg	999 ng·h/mL	34.4 mL/min/kg	0.77 L/kg	55 mL/min/kg	965 ng·h/mL	362 mL/min/kg	CCOC(=O)C1=C(CN2CC(F)(F)C[C@@H]2CCC(=O)O)NC(c2nccs2)=N[C@H]1c1ccc(F)cc1Br	–
41%	21 mL/min/kg	436 ng·h/mL	77.3 mL/min/kg	1.24 L/kg	11 mL/min/kg	430 ng·h/mL	281 mL/min/kg	CCOC(=O)C1=C(CN2CCO[C@@H](CCC(=O)O)C2)NC(c2nccs2)=N[C@H]1c1ccc(F)cc1Br	–
8.9%	20 mL/min/kg	90 ng·h/mL	82.2 mL/min/kg	4.85 L/kg	–	405 ng·h/mL	485 mL/min/kg	CCOC(=O)C1=C(CN2CCOCC2)NC(c2nccs2)=NC1c1ccc(F)cc1Br (centres undefined)	Cmax [21]: 391 ng/mL; concentration at 24 h [11]: 15 ng/mL; Cmax [12]: 1420 ng/mL; AUC(0-t) at 24 h [14]: 1470 ng·h/mL; clearance [15]: 16.6 mL/min/kg; AUC(0-t) at 24 h [16]: 1010 ng·h/mL; concentration at 24 h [17]: 9 ng/mL; Vd [19]: 15.8 L/kg
23.1%	7 mL/min/kg	548 ng·h/mL	34.9 mL/min/kg	0.4 L/kg	29 mL/min/kg	948 ng·h/mL	377 mL/min/kg	CCOC(=O)C1=C(CN2CCOC[C@H]2C(=O)O)NC(c2nccs2)=N[C@H]1c1ccc(F)cc1Br	–
